Starred links: 1 amine or outer side, 2 acyl side, 3 side chain; linkers in the order of their positions; H or OH if unused. Residues, ends and D or L forms follow the SMILES beside them. *: point of attachment. Thiocarbamoyl(4-MeOPh) = COc1ccc(NC(=S)*)cc1; NH(4-MeO-phenyl) = COc1ccc(N*)cc1; X1 = c1ccc2c(N3CCN(*)CC3)nsc2c1; X4 = COc1cccc(NC(=S)*)c1; X5 = COc1ccccc1NC(=S)*; Boc = CC(C)(C)OC(=O)*; CO = O=C([*:1])[*:2]; X6 = Fc1cccc(N*)c1; X3 = COc1ccccc1N*
Assays:
[1] = tested on: Fusarium oxysporum; test: Antifungal activity against Fusarium oxysporum at 50 ug/mL incubated for 3 days by agar well diffusion method; format: functional; conditions: 72 h, read-out: IZ
Procedure, shortened: (§1)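 Fungal growth inhibition measured by agar well diffusion, with bavistin as the reference. Records the mean inhibition-zone diameter (mm) around each well.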

[2] = Antiglycation activity using bovine serum albumin incubated at 37 degC for 7 days by spectrofluorimetry; format: physicochemical
Procedure, shortened: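 Glycation of bovine serum albumin, with rutin as the reference standard. IC50 values are averages of triplicate runs.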

[3] = tested on: Escherichia coli; test: Antibacterial activity against Escherichia coli at 50 ug/mL incubated for 24 hrs by agar well diffusion method; format: functional; conditions: read-out: IZ
Procedure, shortened: (§2)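 Agar well diffusion against the bacterial isolate, with streptomycin as the reference drug. Read-out is the average diameter (mm) of the growth-inhibition zone around the well.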

[4] = tested on: Aspergillus niger; test: Antifungal activity against Aspergillus niger at 50 ug/mL incubated for 3 days by agar well diffusion method; format: functional; conditions: 72 h, read-out: IZ; procedure, shortened: as §1
[5] = tested on: Aspergillus flavus; test: Antifungal activity against Aspergillus flavus at 50 ug/mL incubated for 3 days by agar well diffusion method; format: functional; conditions: 72 h, read-out: IZ; procedure, shortened: as §1
[6] = Inhibition of sheep stomach parietal cells gastric H+/K+-ATPase activity assessed as reduction in inorganic phosphorus production by Fiske Subbarow's method; format: tissue-based, Ovis aries
Procedure, shortened: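 Inhibition of purified H+/K+-ATPase, with omeprazole as the reference. IC50 is the mean of triplicate runs.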

[7] = tested on: Xanthomonas oryzae; test: Antibacterial activity against Xanthomonas oryzae at 50 ug/mL incubated for 24 hrs by agar well diffusion method; format: functional; conditions: read-out: IZ
[8] = target: Urease (Canavalia ensiformis, UniProt P07374); test: Inhibition of jack bean urease assessed as reduction in ammonia production incubated at 30 degC for 15 mins by indophenol method
Urease, sequence (P07374 whole entry): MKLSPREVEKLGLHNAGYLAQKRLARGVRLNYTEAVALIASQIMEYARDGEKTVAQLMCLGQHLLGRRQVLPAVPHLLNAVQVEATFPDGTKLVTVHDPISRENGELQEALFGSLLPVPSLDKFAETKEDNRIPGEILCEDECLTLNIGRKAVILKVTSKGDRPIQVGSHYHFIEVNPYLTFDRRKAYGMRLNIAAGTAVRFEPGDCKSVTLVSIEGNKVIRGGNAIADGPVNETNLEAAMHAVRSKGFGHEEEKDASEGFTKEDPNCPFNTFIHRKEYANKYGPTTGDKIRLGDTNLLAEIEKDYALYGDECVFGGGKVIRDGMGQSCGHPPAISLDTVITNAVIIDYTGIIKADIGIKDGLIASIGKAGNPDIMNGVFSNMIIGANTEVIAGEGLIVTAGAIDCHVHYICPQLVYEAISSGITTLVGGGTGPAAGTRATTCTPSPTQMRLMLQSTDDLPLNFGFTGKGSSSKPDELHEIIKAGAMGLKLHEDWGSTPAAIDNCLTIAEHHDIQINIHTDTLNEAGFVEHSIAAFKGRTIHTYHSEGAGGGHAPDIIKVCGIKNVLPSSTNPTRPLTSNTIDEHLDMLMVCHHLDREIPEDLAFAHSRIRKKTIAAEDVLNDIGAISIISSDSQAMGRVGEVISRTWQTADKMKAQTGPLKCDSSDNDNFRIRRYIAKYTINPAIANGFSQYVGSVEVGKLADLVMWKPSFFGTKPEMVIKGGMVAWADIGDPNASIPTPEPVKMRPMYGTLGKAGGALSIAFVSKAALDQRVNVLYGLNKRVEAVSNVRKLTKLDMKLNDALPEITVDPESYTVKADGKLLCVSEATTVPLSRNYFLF
Procedure, shortened: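 Inhibition of jack bean urease, with thiourea as the reference standard. IC50 values are the average of triplicate runs.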

[9] = tested on: Fusarium verticillioides; test: Antifungal activity against Fusarium moniliforme at 50 ug/mL incubated for 3 days by agar well diffusion method; format: functional; conditions: 72 h, read-out: IZ; procedure, shortened: as §1
[10] = tested on: Staphylococcus; test: Antibacterial activity against Coagulase positive Staphylococcus at 50 ug/mL incubated for 24 hrs by agar well diffusion method; format: functional; conditions: read-out: IZ; procedure, shortened: as §2

| SMILES | zone of inhibition at 50 µg/mL [1] | IC50 [2] | zone of inhibition at 50 µg/mL [3] | zone of inhibition at 50 µg/mL [4] | zone of inhibition at 50 µg/mL [5] | IC50 ([6]; read-out: IC50) | zone of inhibition at 50 µg/mL [7] | IC50 [8] | zone of inhibition at 50 µg/mL [9] | zone of inhibition at 50 µg/mL [10] | IC50 [6] |
| --- | --- | --- | --- | --- | --- | --- | --- | --- | --- | --- | --- |
| COc1ccccc1NC(=O)NCC(=O)N[C@@H](Cc1ccccc1)C(=O)NCC(=O)N[C@H](C(=O)N1CCC[C@H]1C(=O)N1CCN(c2nsc3ccccc23)CC1)C(C)C ({X3-CO}-GFGVP-X1) | 23 mm | 22 µM | 23 mm | 24 mm | 25 mm | 54 µM | 22 mm | 21 µM | 26 mm | 23 mm |  |
| C[C@@H]1O[C@@H](OC[C@H]2O[C@@H](Oc3c(-c4ccc(O)c(O)c4)oc4cc(O)cc(O)c4c3=O)[C@H](O)[C@@H](O)[C@@H]2O)[C@H](O)[C@H](O)[C@H]1O [RUTIN] |  | 41.9 µM |  |  |  |  |  |  |  |  |  |
| COc1cccc(NC(=S)NCC(=O)N[C@H](C(=O)NCC(=O)N[C@H](C(=O)N2CCC[C@H]2C(=O)N2CCN(c3nsc4ccccc34)CC2)C(C)C)C(C)C)c1 (X4-GVGVP-X1) | 19 mm | 23 µM | 17 mm | 16 mm | 18 mm | 36 µM | 16 mm | 23 µM | 19 mm | 18 mm |  |
| COc1ccc(NC(=O)NCC(=O)N[C@@H](Cc2ccccc2)C(=O)NCC(=O)N[C@H](C(=O)N2CCC[C@H]2C(=O)N2CCN(c3nsc4ccccc34)CC2)C(C)C)cc1 ({NH(4-MeO-phenyl)-CO}-GFGVP-X1) | 27 mm | 19 µM | 26 mm | 28 mm | 28 mm | 38 µM | 23 mm | 17 µM | 29 mm | 26 mm |  |
| COc1ccc(NC(=S)NCC(=O)N[C@H](C(=O)NCC(=O)N[C@H](C(=O)N2CCC[C@H]2C(=O)N2CCN(c3nsc4ccccc34)CC2)C(C)C)C(C)C)cc1 ({Thiocarbamoyl(4-MeOPh)}-GVGVP-X1) | 26 mm | 18 µM | 24 mm | 24 mm | 25 mm | 32 µM | 25 mm | 18 µM | 26 mm | 24 mm |  |
| CC(C)[C@H](NC(=O)CNC(=O)[C@H](Cc1ccccc1)NC(=O)CNC(=O)OC(C)(C)C)C(=O)N1CCC[C@H]1C(=O)N1CCN(c2nsc3ccccc23)CC1 (Boc-GFGVP-X1) | 7 mm | 235 µM | 8 mm | 6 mm | 7 mm |  | 7 mm | 255 µM | 7 mm | 6 mm | Not Active |
| COc1ccccc1NC(=S)NCC(=O)N[C@H](C(=O)NCC(=O)N[C@H](C(=O)N1CCC[C@H]1C(=O)N1CCN(c2nsc3ccccc23)CC1)C(C)C)C(C)C (X5-GVGVP-X1) | 22 mm | 20 µM | 21 mm | 20 mm | 22 mm | 40 µM | 19 mm | 20 µM | 23 mm | 20 mm |  |
| CC(C)[C@H](NC(=O)CNC(=O)Nc1cccc(F)c1)C(=O)NCC(=O)N[C@H](C(=O)N1CCC[C@H]1C(=O)N1CCN(c2nsc3ccccc23)CC1)C(C)C ({X6-CO}-GVGVP-X1) | 24 mm | 52 µM | 24 mm | 27 mm | 25 mm | 88 µM | 22 mm | 44 µM | 27 mm | 23 mm |  |

— ChEMBL document CHEMBL3352339, “Implications of N-capped urea/thiourea and C-capped 3-(1-piperazinyl)-1,2-benzisothiazole with bridging Gly-Val/Phe-Gly-Val-Pro as therapeutic targets” (Eur J Med Chem, 2014)
